Source: PubChem BioAssay
Compounds with a hit are over-represented: about 1% of the library has one in this group of screens.
PKA-R1A act – activates the PKA-R1A holoenzyme complex; PKA-R1A dissociation, Cy5-IP20 fluorescence polarization; scaled: DMSO 0%, 113 µM cGMP 100%; activation, % at 11.4 µM; actives 0.083% (n = 340,000);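 active means percent activation above the mean of all tested compounds plus 3 SD, cut at about 19% in these data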;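 further: higher means more PKAc released from R1A so a rise in polarization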
Tn7 DDE FP – disrupts Tn7 cyclic peptide binding to fibrin D-Dimer-E complex; P02675; actives 0.13% (n = 370,000); AID 720508; FP displacement of FITC-Tn7 peptide from fibrin DD(E); 0% = median of compound wells per plate; inhibition, % at 8.3 µM;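 active means inhibition above the mean of compounds falling within the control limits plus 3 SD of them, cut at about 14% in these data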;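 further: 0% = plate median of compound wells and 100% = 10 µM Aha-Tn7 peptide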
Target sequence (P02675 whole entry, looked up): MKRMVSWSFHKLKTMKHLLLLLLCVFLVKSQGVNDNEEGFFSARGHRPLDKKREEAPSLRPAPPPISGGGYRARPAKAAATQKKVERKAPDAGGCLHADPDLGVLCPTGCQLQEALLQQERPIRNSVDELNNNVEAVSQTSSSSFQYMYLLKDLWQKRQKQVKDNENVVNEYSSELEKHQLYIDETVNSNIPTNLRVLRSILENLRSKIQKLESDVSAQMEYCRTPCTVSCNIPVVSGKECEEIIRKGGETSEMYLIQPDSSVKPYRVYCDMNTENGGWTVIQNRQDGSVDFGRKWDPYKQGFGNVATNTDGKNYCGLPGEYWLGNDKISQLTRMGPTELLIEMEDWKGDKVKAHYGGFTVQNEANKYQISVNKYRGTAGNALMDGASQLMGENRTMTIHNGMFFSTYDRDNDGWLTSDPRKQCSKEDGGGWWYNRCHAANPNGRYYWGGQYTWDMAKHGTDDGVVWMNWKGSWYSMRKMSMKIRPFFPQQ
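Assay system: Human fibrin DD(E) protein | Medium: Tris buffer with calcium and detergent, pH 7.8 | Reagent: 0.1 µM fluorescent Tn7 | Compound dosing: Single point at 8.3 µM | Times: 10 min preincubation, 3 h with tracer, room temperature | Detection: Fluorescence polarization of the labelled Tn7 tracer | Controls: Aha-Tn7 high control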
PKA-R2B act – activators of human PKA-R2B complex. P22694+P31323. PKA-R2B holoenzyme dissociation, Cy5-IP20 fluorescence polarization; R2B truncated from residue 108, S112A mutant; 0% DMSO only, 100% 113 µM cGMP. activation, % at 11.4 µM. actives 0.079% (n = 340,000). AID 504700;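 active means activation above a cutoff set at the mean over all compounds plus 3 SD, cut at about 18% in these data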;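 further: higher means more holoenzyme dissociation and a rise in polarization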
Tn6 DDE FP – inhibitors of Tn6 peptide binding to human fibrin DD(E) | actives 0.21% (n = 370,000) | P02675 | Fibrin DD(E) TRITC-Tn6 fluorescence polarization displacement | inhibition, % at 8.3 µM;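 active means inhibition above a per-campaign cutoff: mean of compounds within control limits plus 3 SD, cut at about 15% in these data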;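 further: 0% = median of all compound wells on the plate and 100% = blocking peptide control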
Neddyl block – cullin neddylation inhibition; P61081+Q13564; TR-FRET cullin neddylation, biochemical; inhibition, % at 25 µM; actives 0.58% (n = 360,000); in the data active means inhibition above about 36%
Neddyl conf – cullin neddylation inhibition, confirmation; shares compounds with Neddyl block; TR-FRET cullin neddylation biochemical assay; AID 652217; actives 13% (n = 1,800); calls only at 25 µM; in the data active means inhibition above about 40%;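 further: neddylation substrate is the cullin 1 ring ligase complex with SKP2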
The depositor's hits bear a star; i = inactive; . = no result given; + = active, no number.

SMILES	PKA-R1A act	Tn7 DDE FP	PKA-R2B act	Tn6 DDE FP	Neddyl block	Neddyl conf
O=C(CSc1nnc2ccc(-c3ccc(F)cc3)nn12)NCC1CCCO1 (stereo unspecified)	9	-10	-3	-1	40*	.
CCN(CC)CCCN(Cc1cc2cc3c(cc2[nH]c1=O)OCO3)C(=S)NCCCN(C)C	1	-6	4	0	44*	i
Cc1ccc(C(=O)NC2CCCCN(Cc3ccc(Cl)cc3)C2=O)c(C)c1 (stereo unspecified)	.	2	.	1	.	.
COc1cccc(-n2c(N)c(C(=O)Nc3c(C)n(C)n(-c4ccccc4)c3=O)c3nc4ccccc4nc32)c1	-12	4	6	-2	51*	i
COc1ccc(C(=O)/C=C(\Nc2ccc(F)cc2)c2ccc(OC)cc2OC)c(OC)c1	.	8	.	-11	.	.
CCCCCCCCN1C(=O)[C@@H](CC(=O)NCC2CCCCC2)C[C@@]2(C(=O)OC)C1=C[C@H](C(C)(C)C)O[C@@H]2C	.	-2	.	-5	.	.
O=C(N/N=C/c1cn(Cc2ccccc2)c2ccccc12)c1cccnc1	-10	6	-3	0	30	.
CCN(CC)CCOC(=O)c1ccc(N/C=C(/C#N)c2nc(-c3ccc(OC)cc3)cs2)cc1	-12	1	2	-10	62*	i
O=C1c2ccccc2/C(=C\c2ccc(O[C@@H]3CCCCO3)cc2)N1c1ccccc1	.	7	.	-5	.	.
COc1ccc(C(C)=O)cc1CSc1nc2ccccc2c(=O)n1-c1ccccc1	2	1	-4	3	i	.
CC(=O)C1=C(C)N(Cc2ccc(F)cc2)C(=S)NC1c1ccccc1 (stereo unspecified)	.	-1	.	-1	.	.
C[C@@H]1ON(C)[C@H]2C[C@H]3c4cc(Br)ccc4CCN3C[C@@H]12	.	6	.	3	.	.
CCOc1ccc(C2=Nc3ccccc3C(c3ccc(N4CCOCC4)cc3)=NN2)cc1	-8	-2	-3	3	40*	i
Cc1[nH]c2ccccc2c1/C=N/NC(=O)c1cc(-c2cccs2)[nH]n1	-9	-12	-16	-4	45*	i
COc1cccc(/C=N/Nc2ncc(C)c(=O)[nH]2)c1OC	-10	0	-3	-4	40*	i
CC1=[N+](C)c2c(ccc3cccnc23)C1(C)C	24*	-9	31*	153*	14	.
O=C(NNC(=O)C1C2CCCCC21)c1coc(=O)c(Br)c1 (stereo unspecified)	2	-5	9	0	39*	i
COc1ccc(C(=O)OC(C)CN2CCOCC2)cc1OC (stereo unspecified)	-4	-2	1	-1	40*	i
Cc1ccc(-c2nc(N/N=C/c3cccnc3)c3ccccc3n2)cc1	-5	4	1	-2	-22	.
CNC(=O)c1c(NC(=O)c2ccco2)sc2c1CCCC2	4	-3	-9	-8	45*	.
O=C(CSc1cccc2cccnc12)N/N=C/c1cccc(O)c1	-10	2	-1	1	43*	i
COC(=O)c1ccc(-c2ccc(/C=N/NC(=O)CC3(C)OCCCO3)o2)cc1	-2	-7	2	-7	41*	i
CC(Oc1ccccc1)C(=O)N1CCN(c2ccc(N3CCCCC3)nn2)CC1 (stereo unspecified)	-5	-1	2	0	46*	.
CCCOc1ccc(-c2nc(C#N)c(N3CCN(C)CC3)o2)cc1	10	4	0	-5	46*	.
N#CC1CCN(c2nc(-c3ccc(Br)cc3)cs2)CC1	.	2	.	-2	.	.
SMILES	PKA-R1A act	Tn7 DDE FP	PKA-R2B act	Tn6 DDE FP	Neddyl block	Neddyl conf
COCCSc1nnc(-c2cccnc2)n1Cc1ccccc1	.	0	.	-1	.	.
CCN(CC)C(=O)C1CCN(S(=O)(=O)c2ccc(-n3cnnn3)cc2)CC1	-8	-8	-1	-3	6	.
CC(C)(C)OC(=O)n1cccc1/C=C1\c2ccccc2C(=O)N1c1ccccc1	16	.	-2	.	42*	.
CC(C)Nc1nc(-c2ccccc2)nc(-n2ccnc2)n1	3	4	0	5	-69	.
O=C(Oc1ccc(/C=N/NC(=O)c2ccccc2O)cc1)c1ccccc1	-10	1	-13	-7	39*	i
COc1ccccc1CCC[C@@H](CCS(=O)(=O)C(C)C)CC1CCCCC1	.	3	.	4	.	.
COc1ncccc1-c1nnn(-c2ccc(Cl)nc2)n1	-7	0	-6	2	31*	i
FC(F)Oc1ccc(NC(=S)NCc2ccccc2)cc1	-13	-2	-15	-6	-5	.
COc1cc(-c2cc(C(=O)OCC(=O)NC3CC3)c3ccccc3n2)cc(OC)c1OC	-5	-1	5	8	2	.
CC1CCN(S(=O)(=O)c2ccc3c(c2)C(=NO)c2cc(S(=O)(=O)N4CCC(C)CC4)ccc2-3)CC1	-1	-2	5	-9	39*	i
CSc1nc2n(n1)C(c1cccs1)C1=C(CCCC1=O)N2 (stereo unspecified)	1	3	-3	-4	42*	i
Cc1ccn2cc(-c3cccc(NS(C)(=O)=O)c3)nc2c1	-1	-1	-14	-4	44*	i
CCSc1nnc(NC(=O)c2cccc(S(=O)(=O)N(C)c3ccc(C)cc3)c2)s1	-5	5	2	-3	44*	i
CCCC1=C(C(=O)OCC)C(c2ccc(O)cc2)n2ncnc2N1 (stereo unspecified)	2	-2	-1	-9	1	.
CCOC(=O)Nc1ccc2c(c1)C(=NNC(=S)NC)c1ccccc1-2	2	15*	-4	2	-13	.
COc1ccc(OC)c(C(=O)NC(CC(N)=O)c2ccc(NCCN3CCOCC3)c([N+](=O)[O-])c2)c1 (stereo unspecified)	-12	3	-6	8	-15	.
CCCCNC(=O)NC1CCN(CC(=O)Nc2ccc3c(c2)OCCO3)CC1	.	1	.	-9	.	.
COc1ccccc1NC(=O)CN1C(=O)C(C)Oc2ccccc21 (stereo unspecified)	-10	1	-1	2	1	.
O=C(NN1C(=O)c2ccccc2NC1c1cccnc1)c1ccccc1 (stereo unspecified)	-11	-8	2	1	41*	i
COCC(=O)N1CC[C@H]2[C@@H]1c1cc(-c3cccc(OC)c3)ccc1N(C)[C@H]2CO	.	3	.	8	.	.
CCCCCN1CCCCC(NC(=O)c2cccc(C(F)(F)F)c2)C1=O (stereo unspecified)	.	3	.	5	.	.
N#Cc1ccc(-c2ccc(OCC(=O)Nc3cccnc3)cc2)cc1	-6	2	-14	-6	38*	i
Cc1ccc(C=Nn2c(-c3n[nH]c4c3CCC4)n[nH]c2=S)s1	.	4	.	-1	.	.
